core dimer inh: blocks dimerization of HCV core protein. TR-FRET GST/Flag-core106 dimerization, 1536-well. inhibition, % at 5 µM. hit rate 0.33% among 300,000;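 active means inhibition above the mean of all tested compounds plus 3 SD, set per screening campaign, cut at about 45% in these data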
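Assay system: Tagged HCV core106 pair (GST and Flag) | Buffer or medium: KF-containing HEPES buffer, pH 7.45, DTT, CHAPS, BSA | Also added: Eu donor and XL665 acceptor anti-tag antibodies | Dosing: One concentration, 5 µM, in 0.5% DMSO | Timing: 4 h at 22.5 °C | Technique: TR-FRET 671 and 617 nm emission | Repeats: Singlicate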
DNA FID counter: displaces DNA intercalator in HCV helicase counter-screen; DNA fluorescent intercalator displacement, fluorescence; inhibition, % at 7.9 µM; hit rate 0.17% among 290,000; in the data active means inhibition above about 37%;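 further: 0% = vehicle and 100% = reference compound; higher means more ethidium bromide displaced from hairpin DNA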
HSP90 refold inh: inhibitors of HSP90 luciferase refolding in rabbit reticulocyte lysate; luciferase refolding luminescence, 3 h; inhibition, % at 5.6 µM; hit rate 0.91% among 290,000;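 active means inhibition above the screen-wide mean plus 3 SD, computed separately per campaign, cut at about 16% in these data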;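 further: 0% = DMSO wells and 100% = 60 µM geldanamycin wells; inhibitors lower the luminescence because luciferase stays unfolded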
HSF-1 act: increases HSF-1 driven luciferase reporter signal; AID 504408; hit rate 1.7% among 300,000; activation, % at 9 µM; NIH3T3-HGL HSF-1 luciferase reporter, MG132, 8 h; 100% = twice DMSO control signal;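 active means mean replicate activation of at least 50% with a set share of replicates each reaching 50%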;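 further: 0% = median of the neutral control wells and 100% = twice that signal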
NS3 helicase inh: blocks Hepatitis C virus NS3 helicase unwinding; NS3 helicase DNA unwinding, Cy5 molecular beacon fluorescence; hit rate 0.56% among 290,000; AID 1800; inhibition, % at 10.9 µM;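 active means inhibition above the mean of all tested compounds plus 3 SD, set per campaign, cut at about 35% in these data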;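 further: 0% = DMSO wells and 100% = thioflavine S control wells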
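Measured by: Cy5 fluorescence, 0 and 60 min reads / Assay system: NS3 helicase fragment of HCV / Control set: low DMSO, high thioflavine S at 110 µM / Times: 1 h reaction at 25 °C, ATP-initiated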
HSF1 inh: HSF1 inhibition; AID 2098; hit rate 0.77% among 300,000; NIH3T3-HGL HSE-luciferase, MG132-induced, luminescence 8 h; active compounds read low; activity change, negative = inhibition, % at 7.5 µM (by protocol);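 active means more than half of replicate wells show activity change below -50%, luminescence cut by over half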;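 further: luciferase reports HSF-1 transcriptional activity via heat shock element; 0% = median of DMSO wells and -100% = zero luminescence signal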
* marks the source's active call; other numbers are inactive results. Compounds with a hit are over-represented: about 3.9% of the library has one in this group of screens.

Screening Cc1[nH]n(-c2ccccc2)c(=O)c1C(C[N+](=O)[O-])c1ccc(Br)cc1 (centres undefined) returned core dimer inh -1.6, DNA FID counter -0.3, HSP90 refold inh 10.2, HSF-1 act 210.2*, NS3 helicase inh 11.8 and HSF1 inh 180.9.
Screening COc1ccccc1-c1nnc(N)s1 returned core dimer inh -1.8, DNA FID counter 9.6, HSP90 refold inh -0.7, HSF-1 act 3.5, NS3 helicase inh -0.4 and HSF1 inh -3.9.
`Cc1ccc(-n2nc3c(=O)n(CC(=O)NC4CCCCC4)nc(C)c3c2C)cc1` gave core dimer inh -2.9, DNA FID counter -28.5, HSP90 refold inh 2.2, HSF-1 act -5.3, NS3 helicase inh 4.5 and HSF1 inh 2.1.
Nc1c(C(=O)Nc2ccc3c(c2)OCCO3)nnn1Cc1ccc(Br)cc1 was read as core dimer inh 2.5, HSF-1 act 56.3* and HSF1 inh 29.7.
Cc1ccc(N2CCN(C(=O)C3CCC(=O)N(Cc4ccc(Cl)cc4)C3)CC2)c(C)c1 (centres undefined) was read as DNA FID counter -59.8, HSP90 refold inh 2.1, HSF-1 act -2.5, NS3 helicase inh -5.6 and HSF1 inh 8.1.
For Cc1cc(-c2ccc(C)c(S(=O)(=O)NCCCN3CCCCCC3)c2)on1 the results were core dimer inh -11.8, DNA FID counter 14.3, HSP90 refold inh 3.6, HSF-1 act 18.4, NS3 helicase inh -23.5 and HSF1 inh 1.7.
Screening CC(C)(O)C#Cc1ccc(C(=O)NCc2cccs2)s1 returned core dimer inh -5.4, DNA FID counter -0.8, HSP90 refold inh 3.1, HSF-1 act 18.0, NS3 helicase inh -5.8 and HSF1 inh 2.8.
Screening N#Cc1cc2c(nc1SCC(=O)O)CCCC2 returned core dimer inh 0.3, DNA FID counter -4.8, HSP90 refold inh 4.2, HSF-1 act -9.5, NS3 helicase inh -2.1 and HSF1 inh -3.0.
`CC(C)Oc1ccc(C(=O)O)cc1` gave core dimer inh 6.6, DNA FID counter 0.1, HSP90 refold inh 3.4, HSF-1 act -90.5, NS3 helicase inh -5.0 and HSF1 inh -88.8*.
Cc1ccccc1/C(N)=N/OC(=O)c1ccc(F)cc1 was read as core dimer inh -2.8, DNA FID counter 1.3, HSP90 refold inh -3.3, HSF-1 act 57.8*, NS3 helicase inh 5.2 and HSF1 inh 27.0.
`COc1ccc(OC)c(NC(=O)CCNC(=O)c2ccco2)c1` gave core dimer inh -0.3, DNA FID counter -5.2, HSP90 refold inh -1.2, HSF-1 act 12.7, NS3 helicase inh 30.7 and HSF1 inh -2.5.
For N#Cc1ccsc1NC(=O)CN1CCCCCC1 the results were core dimer inh -5.7, DNA FID counter -3.7, HSP90 refold inh -1.0, HSF-1 act 9.1, NS3 helicase inh -1.1 and HSF1 inh 0.5.
Screening CCOc1cc2c(C#N)c(N3CCCC3)nc(N)c2c(N)n1 returned core dimer inh 0.8, HSF-1 act -50.4 and HSF1 inh -36.4.
For O=C(Nc1ccc(N2CCN(C(=O)c3ccccc3)CC2)cc1)c1ccc([N+](=O)[O-])o1 the results were DNA FID counter -18.5, HSP90 refold inh -1.7, HSF-1 act 111.3*, NS3 helicase inh 13.6 and HSF1 inh 88.9.
For CCOC(=O)c1oc2ccc(Br)cc2c1CSc1nnc(C)s1 the results were core dimer inh 1.9, DNA FID counter -11.6, HSP90 refold inh 1.7, HSF-1 act 42.7, NS3 helicase inh -0.1 and HSF1 inh 18.5.
For Cc1ccc(C(=O)NC(C(=O)NC2CCCC2)c2ccccc2)cc1 (centres undefined) the results were core dimer inh 6.8, DNA FID counter -13.6, HSP90 refold inh -5.7, HSF-1 act 16.5, NS3 helicase inh -0.5 and HSF1 inh 6.2.
CCn1c(Cc2ccccc2)nnc1SCC(=O)Nc1ccccc1O was read as core dimer inh -4.4, DNA FID counter -9.8, HSP90 refold inh -1.5, HSF-1 act 50.7*, NS3 helicase inh -10.9 and HSF1 inh 15.8.
CC(=O)c1ccc(NC(=O)c2ccc(C)c(Br)c2)cc1 was read as core dimer inh -2.1, DNA FID counter 1.1, HSP90 refold inh -0.6, HSF-1 act 56.0*, NS3 helicase inh -9.1 and HSF1 inh 32.3.
Cc1ccc(/C=N\NC(=O)Cc2noc3ccccc23)cc1 was read as core dimer inh 9.5, DNA FID counter -16.7, HSP90 refold inh 7.1, HSF-1 act -89.5, NS3 helicase inh -7.1 and HSF1 inh -86.8*.
For CC(C)(C)n1nc2c(c1NC(=O)c1ccc(Cl)c([N+](=O)[O-])c1)CS(=O)(=O)C2 the results were core dimer inh -6.1, DNA FID counter -1.3, HSP90 refold inh -4.9, HSF-1 act -2.6, NS3 helicase inh 3.3 and HSF1 inh 4.5.
For COc1ccccc1C(=O)N=Nc1c(O)[nH]c2ccc([N+](=O)[O-])cc12 the results were DNA FID counter 10.1, HSP90 refold inh 2.8 and NS3 helicase inh -4.1.
NC1=NC(=O)C(Cc2ccc(Br)cc2)S1 (centres undefined) was read as core dimer inh -4.1, DNA FID counter -3.0, HSP90 refold inh -2.4, HSF-1 act 17.3, NS3 helicase inh -0.1 and HSF1 inh 3.8.
C(=N\Nc1nc(-c2ccccn2)nc2ccccc12)/c1ccccc1 was read as core dimer inh -4.0, DNA FID counter 0.0, HSP90 refold inh -1.4, HSF-1 act 160.2*, NS3 helicase inh -1.2 and HSF1 inh 110.5.
O=C(CN1C(=O)COc2ccccc21)NCCCN1CCN(c2ccccc2F)CC1 was read as core dimer inh 3.8, DNA FID counter 37.2*, HSP90 refold inh 2.1, HSF-1 act 22.9, NS3 helicase inh 22.5 and HSF1 inh -0.4.
Screening COC(=O)N/N=C/c1cccc(OCCSc2ccc(Cl)cc2)c1 returned core dimer inh 6.7, DNA FID counter -10.2, HSP90 refold inh 5.1, HSF-1 act 56.5*, NS3 helicase inh -9.6 and HSF1 inh 22.6.
CC(C)(CN1CCc2ccccc2C1)NS(=O)(=O)c1ccc(Cl)cc1 was read as core dimer inh -0.8, DNA FID counter -4.5, HSP90 refold inh 4.1, HSF-1 act 22.4, NS3 helicase inh -13.1 and HSF1 inh 6.0.
Screening COc1ccc(CNc2nc3c(c(=O)[nH]c(=O)n3C)n2Cc2ccccc2C)cc1 returned core dimer inh 1.5, DNA FID counter -4.4, HSP90 refold inh -0.7, HSF-1 act -78.5, NS3 helicase inh -7.0 and HSF1 inh -68.5*.
Screening CNC(=O)n1cc(C)c(-c2cccs2)n1 returned core dimer inh -0.2, DNA FID counter -1.7, HSP90 refold inh 1.6, HSF-1 act -3.3, NS3 helicase inh -4.2 and HSF1 inh 4.4.

From PubChem
